Reference: the RNAGym collection of RNA variant scans (doi:10.1002/anie.201605470)

B1: Osa-1-4 twister ribozyme (parent)
chain: CCGCCUAACACUGCCAAUGCCGGUCCCAAGCCCGGAUAAAAGUGGAGGGGGCGG

Variants of: B1
Assay: self-cleavage, relative activity (ratio to wild type); higher = more cleavage; co-transcriptional
Method in brief: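 For each read, cleavage status was taken from whether upstream sequence was present. The reads came from an Oryza sativa twister ribozyme of 54 nucleotides, whose DNA template was synthesised with 97 % wild-type base and 1 % of each other base at the 48 positions downstream of the cleavage site. The template was transcribed in vitro at 37 °C for 2 h with co-transcriptional self-cleavage, and the RNA was reverse-transcribed using a template-switching oligonucleotide, PCR-amplified and deep-sequenced. Relative activity is the fraction cleaved normalised to wild type.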

Variant	self-cleavage
C14U C27U	0.06
C14U C27G	0.06
C14U C27A	0.05
C14U G50C	0.1
C14U G50U	0.18
C14U G50A	0.35
C14G G19U	0.08
C14G G19A	0.24
C14G G19C	0.04
C14U C25U	0.1
C14U C25A	0.06
C14U C25G	0.06
C14A U24A	0.03
C14A U24C	0.04
C14A U24G	0.02
C14U U18G	0.53
C14U U18A	0.5
C14U U18C	0.51
C14A G42U	0.03
C14A G42C	0.05
C14A G42A	0.05
C14G G44A	0.23
C14G G44U	0.08
C14G G44C	0.07

Variant	self-cleavage
C15A C31A	0.03
C15A C31U	0.09
C15A C31G	0.05
C14A G53U	0.05
C14A G53C	0.02
C14A G53A	0.06
C15A G50A	0.38
C15A G50C	0.14
C15A C21G	0.07
C15A C21U	0.46
C15A C21A	0.15
C14G G30U	0.14
C14G G30A	0.07
C14G G30C	0.64
C14U C26U	0.11
C14U C26G	0.07
C14U C26A	0.03
C14U G30A	0.79
C14U G30C	0.03
C14U G30U	0.03
C14A U18G	0.11
C14A U18C	0.11
C14A U18A	0.09
C14G G51U	0.04

Variant	self-cleavage
C14G G51A	0.08
C14G G51C	0.04
C15A C27A	0.16
C15A C27U	0.07
C15A C27G	0.04
C14G C27U	0.07
C14G C27G	0.07
C14G C27A	0.03
C14U G49C	0.05
C14U G49A	0.05
C14U G49U	0.06
C14U C31U	0.06
C14U C31G	0.06
C14U C31A	0.03
C15A G34C	0.11
C15A G34A	0.23
C15A G34U	0.14
C15A C9U	0.19
C15A C9G	0.14
C15A C9A	0.14
C15A G48U	0.04
C15A G48C	0.04
C15A G48A	0.05
C14G C15U	0.06

Variant	self-cleavage
C14G C15G	0.22
C14G C15A	0.06
C14A G35U	0.09
C14A G35C	0.05
C14A G35A	0.12
C14G C33G	0.05
C14G C33U	0.07
C14G C33A	0.04
C14U U24A	0.04
C14U U24G	0.02
C14U U24C	0.05
C14G U43G	0.06
C14G U43C	0.07
C14G U43A	0.09
C14G G49C	0.03
C14G G49U	0.03
C14G G49A	0.04
C14G G42A	0.09
C14G G42C	0.06
C14G G42U	0.02
C15A C26G	0.06
C15A C26A	0.05
C15A C26U	0.12
C14U G51C	0.04

Variant	self-cleavage
C14U G51A	0.12
C14U G51U	0.05
C14U G54U	0.47
C14U G54C	0.12
C14U G54A	0.17
C14U G48U	0.05
C14U G48C	0.05
C14U G48A	0.05
C15A G42A	0.12
C15A G42C	0.08
C15A G42U	0.05
C14G U18A	0.16
C14G U18C	0.15
C14G U18G	0.27
C14G G54A	0.1
C14G G54C	0.06
C14G G54U	0.3
C14U C20U	0.48
C14U C20G	0.05
C14U C20A	0.51
C14U C9G	0.2
C14U C9A	0.12
C14U C9U	0.41
C14U U43A	0.12

Variant	self-cleavage
C14U U43G	0.09
C14U U43C	0.09
C14U G45C	0.04
C14U G45U	0.06
C14U G45A	0.04
C15A G49A	0.05
C15A G49U	0.05
C15A G49C	0.04
C14U G44C	0.33
C14U G44A	0.59
C14U G44U	0.14
C14G U24G	0.02
C14G U24C	0.04
C14G U24A	0.04
C15A G19A	0.92
C15A G19U	0.82
C15A G19C	0.38
C14A G48A	0.02
C14A G48C	0.02
C14A G48U	0.02
C14U G23U	0.03
C14U G23A	0.06
C14U G23C	0.04
C14G U12A	0.09

Variant	self-cleavage
C14G U12C	0.09
C14G U12G	0.06
C14G G47A	0.05
C14G G47C	0.04
C14G G47U	0.04
C14A G44C	0.06
C14A G44U	0.05
C14A G44A	0.07
C14U G47U	0.06
C14U G47C	0.06
C14U G47A	0.07
C14G C20A	0.17
C14G C20G	0.16
C14G C20U	0.22
C14G G35U	0.06
C14G G35C	0.04
C14G G35A	0.07
C14A G45U	0.03
C14A G45A	0.04
C14A G45C	0.01
C15A G44C	0.33
C15A G44U	0.19
C15A G44A	0.11
C14U G35A	0.43

Variant	self-cleavage
C14U G35U	0.21
C14U G35C	0.07
C14G C21U	0.16
C14G C21A	0.09
C14G C21G	0.05
C14G C31A	0.02
C14G C31U	0.05
C14G C31G	0.15
C14U G53C	0.05
C14U G53A	0.11
C14U G53U	0.09
C14A G30U	0.62
C14A G30C	0.03
C14A G30A	0.02
C14A G47A	0.04
C14A G47C	0.03
C14A G47U	0.05
C14G G22U	0.07
C14G G22A	0.07
C14G G22C	0.07
C15A G35U	0.35
C15A G35A	0.48
C15A G35C	0.09
C14U U37G	0.74

Variant	self-cleavage
C14U U37C	0.57
C14U U37A	0.5
C14U C15U	0.09
C14U C15G	0.07
C14U C15A	0.08
C14A G34A	0.07
C14A G34U	0.05
C14A G34C	0.05
C15A C32G	0.07
C15A C32A	0.08
C15A C32U	0.07
C15A G23U	0.05
C15A G23C	0.03
C15A G23A	0.08
C15A G30U	0.03
C15A G30C	0.04
C15A G30A	0.02
C15A G45A	0.05
C15A G45C	0.04
C15A G45U	0.04
C14U G42C	0.06
C14U G42U	0.03
C14U G42A	0.09
C14U C21U	0.39

Variant	self-cleavage
C14U C21G	0.06
C14U C21A	0.12
C14A U37G	0.15
C14A U37C	0.12
C14A U37A	0.07
C14G	0.21
C14U	0.63
C15A	0.61
C15A C20G	0.06
C15A C20U	0.65
C15A C20A	0.52
C14A G54U	0.22
C14A G54C	0.06
C14A G54A	0.1
C14A G51C	0.02
C14A G51A	0.06
C14A G51U	0.04
C14U U12C	0.09
C14U U12G	0.05
C14U U12A	0.09
C14G G13C	0.01
C14G G13A	0.07
C14G G13U	0.05
C15A C25A	0.07

Variant	self-cleavage
C15A C25U	0.08
C15A C25G	0.04
C14G U37G	0.25
C14G U37C	0.19
C14G U37A	0.27
C14U C33G	0.03
C14U C33A	0.04
C14U C33U	0.08
C14U C52U	0.52
C14U C52G	0.28
C14U C52A	0.21
C14G G34A	0.13
C14G G34U	0.06
C14G G34C	0.09
C14U G22U	0.11
C14U G22A	0.21
C14U G22C	0.04
C15A G47C	0.04
C15A G47U	0.06
C15A G47A	0.06
C14U G13A	0.03
C14U G13U	0.02
C14U G13C	0.02
C14U G19A	0.09

Variant	self-cleavage
C14U G19C	0.03
C14U G19U	0.05
C15A G13A	0.04
C15A G13U	0.02
C15A G13C	0.04
C15A C52U	0.57
C15A C52G	0.32
C15A C52A	0.23
C15A C33G	0.03
C15A C33A	0.07
C15A C33U	0.09
C14G C52G	0.13
C14G C52A	0.14
C14G C52U	0.18
C14G C25G	0.07
C14G C25U	0.12
C14G C25A	0.03
C14G C32A	0.03
C14G C32U	0.04
C14G C32G	0.08
C14G G53A	0.09
C14G G53C	0.04
C14G G53U	0.06
C14G G45C	0.03

Variant	self-cleavage
C14G G45U	0.03
C14G G45A	0.04
C14A G19U	0.07
C14A G19C	0.04
C14G G48A	0.03
C14G G48C	0.04
C14G G48U	0.03
C14A U12A	0.08
C14A U12G	0.06
C14A U12C	0.05
C15A G22A	0.2
C15A G22U	0.09
C15A G22C	0.03
C14U G34U	0.11
C14U G34A	0.15
C14U G34C	0.08
C14A G23U	0.02
C14A G23C	0.02
C14A G23A	0.05
C14A G50C	0.08
C14A G50A	0.09
C14A G50U	0.07
C14A G22A	0.08
C14A G22C	0.02

Variant	self-cleavage
C14A G22U	0.05
C14U C32G	0.04
C14U C32U	0.06
C14U C32A	0.04
C14A U43A	0.06
C14A U43G	0.07
C14A U43C	0.06
C14G C26A	0.03
C14G C26G	0.07
C14G C26U	0.07
C14G C9U	0.08
C14G C9A	0.04
C14G C9G	0.16
C14A G49U	0.03
C14A G49C	0.01
C14A G49A	0.02
C14G G23C	0.04
C14G G23U	0.03
C14G G23A	0.08
C14G G50A	0.13
C14G G50U	0.1
C14G G50C	0.08
